RAM network inh = inhibitors of the yeast RAM network, primary screen, dse1pr::URA3 reporter, 5-FOA selection; inhibition, % at 50 µM; S. cerevisiae dse1pr::URA3 reporter, 5-FOA growth OD615, 2 d; analog-sensitive cbk1-as2 kinase mutant strain; 1.8% of 190,000 active;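 active means inhibition above a set limit, 3 SD over mean compound inhibition, cut at about 8.4% in these data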;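 further: inhibition rescues growth on 5-FOA so higher OD means more RAM inhibition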
ABCG2 block = ABCG2 efflux pump inhibitors, primary screen, multiplex with ABCB1, IgMXP3 cells, flow cytometry. JC-1 efflux. inhibition, % at 6.6 µM. 0.1% of 190,000 active. AID 1325, 2008;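 active means inhibition above 80%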
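Read-out basis: Efflux inhibition in percent versus controls | Test system: ABCG2 IgMXP3 and barcoded ABCB1 CCRF-Adr cell mix | Quantity: 3 million cells/mL in well | Schedule: 10 min at 25 °C | Control set: Nicardipine as high control, DMSO as low control | Reagent: JC-1 as fluorescent efflux pump substrate | Signal: Flow cytometry of retained JC-1 fluorescence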
ABCB1 block = ABCB1 efflux pump inhibitors, primary screen, cell-based, multiplex, flow cytometry, ABCG2 counter-screen; ATP-dependent translocase ABCB1 (Homo sapiens), P08183; CCRF-Adr cells, JC-1 efflux; inhibition, % at 6.6 µM; 0.067% of 190,000 active; in the data active means inhibition above about 40%;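 further: higher value means more JC-1 retained so stronger ABCB1 efflux block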
Target sequence (P08183 whole entry, looked up): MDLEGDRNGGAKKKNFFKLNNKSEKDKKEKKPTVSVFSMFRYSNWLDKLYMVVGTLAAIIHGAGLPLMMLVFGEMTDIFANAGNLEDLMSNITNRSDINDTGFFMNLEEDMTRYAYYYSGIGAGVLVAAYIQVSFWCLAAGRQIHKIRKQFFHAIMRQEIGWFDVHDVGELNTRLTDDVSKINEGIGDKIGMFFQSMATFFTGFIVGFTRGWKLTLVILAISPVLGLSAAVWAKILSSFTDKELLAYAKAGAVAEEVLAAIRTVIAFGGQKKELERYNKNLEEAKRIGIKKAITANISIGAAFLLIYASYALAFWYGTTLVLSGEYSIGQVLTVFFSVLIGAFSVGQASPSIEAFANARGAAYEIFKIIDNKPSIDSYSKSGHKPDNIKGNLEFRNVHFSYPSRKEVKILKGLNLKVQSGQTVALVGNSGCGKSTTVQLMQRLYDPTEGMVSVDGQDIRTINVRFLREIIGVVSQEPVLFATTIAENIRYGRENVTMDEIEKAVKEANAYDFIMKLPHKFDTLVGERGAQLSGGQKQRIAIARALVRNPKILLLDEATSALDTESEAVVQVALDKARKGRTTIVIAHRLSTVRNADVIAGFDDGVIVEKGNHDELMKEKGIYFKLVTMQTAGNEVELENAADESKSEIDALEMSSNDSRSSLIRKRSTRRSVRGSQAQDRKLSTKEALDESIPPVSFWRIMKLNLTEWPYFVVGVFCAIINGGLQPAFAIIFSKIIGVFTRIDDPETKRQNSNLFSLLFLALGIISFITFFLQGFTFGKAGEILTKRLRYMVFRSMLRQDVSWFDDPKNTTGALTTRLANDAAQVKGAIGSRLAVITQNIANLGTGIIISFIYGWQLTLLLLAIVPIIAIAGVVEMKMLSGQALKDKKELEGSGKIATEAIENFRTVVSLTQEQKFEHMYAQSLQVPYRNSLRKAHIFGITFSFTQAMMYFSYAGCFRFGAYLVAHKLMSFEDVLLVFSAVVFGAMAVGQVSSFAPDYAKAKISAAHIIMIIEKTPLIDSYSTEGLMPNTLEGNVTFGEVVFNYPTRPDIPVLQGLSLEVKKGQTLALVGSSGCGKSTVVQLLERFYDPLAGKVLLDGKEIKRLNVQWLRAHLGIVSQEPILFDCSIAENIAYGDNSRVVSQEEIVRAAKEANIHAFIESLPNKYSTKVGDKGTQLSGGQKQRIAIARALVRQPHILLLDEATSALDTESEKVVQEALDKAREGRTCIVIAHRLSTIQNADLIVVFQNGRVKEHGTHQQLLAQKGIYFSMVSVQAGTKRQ
WT yeast gro inh = growth inhibition of WT strain, primary screen, mitochondrial fusion inhibitor project, WT and mutant strains, chemical genetic; mitochondrial fusion phenotypic screen; 2.1% of 190,000 active; inhibition, % at 10 µM; in the data active means inhibition above about 58%; tested in S. cerevisiae
L major viab = Leishmania major promastigote growth inhibition, primary screen; inhibition, % at 10 µM; 9% of 200,000 active; Leishmania major promastigotes, resazurin fluorescence viability; in the data active means inhibition above about 50%;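 further: promastigotes grown with compound for 44 hours at 28 °C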
Each line names hits and unclear results; the compound was inactive in the other large screens. Hits are enriched below; roughly 12% of the tested compounds scored in any of these assays.

CCOc1ccccc1NC(=S)N(CCC(C)C)C1CCN(C(C)=O)CC1	none
Cc1ccc(Cl)cc1Nc1nc(-c2sc(NC(=O)c3ccccc3)nc2C)cs1	RAM network inh 9.3, L major viab 50
O=C(Nc1cccc(F)c1)N1CCN(C/C=C/c2ccccc2)CC1	L major viab 68
CCOC(=O)c1sc2nc(-c3cccnc3)ccc2c1N	none
COC(=O)c1ccc2nc(Nc3nc4ccc(F)cc4s3)sc2c1	none
CN(C)c1ccc(C(CNS(=O)(=O)c2ccc(F)c(F)c2)c2c[nH]c3ccccc23)cc1 (stereo not drawn)	WT yeast gro inh 74
CC1(C)Cc2c(cnn2-c2ccccc2)-c2c1c1ccccc1n2CC(O)CCl (stereo not drawn)	L major viab 100
Cn1c(C(=O)OC(C(=O)NC(C)(C)C)c2cccnc2)cc2sccc21 (stereo not drawn)	L major viab 95
COCCNC(=O)C(c1ccc(C)cc1)N(C(=O)C(=O)NC1CCCC1)c1ccc2c(c1)OCCO2 (stereo not drawn)	none
CCOC(=O)c1sc(Nc2nc(C)cc(OC)n2)nc1C	L major viab 55.9
COc1cc(C(=O)OCCN2CCOCC2)ccc1O	L major viab 56
COc1cccc(-c2csc(N3CCN(C(=S)Nc4ccc(Cl)cc4)CC3)n2)c1	L major viab 79
CCOC(=O)COc1ccc(/C=C2\NC(=S)N(CC)C2=O)cc1	L major viab 97.4
O=C(NNc1ccc(O)cc1)c1ccc(Br)cc1	L major viab 97.7
Cc1ccc(NS(=O)(=O)c2ccc(NC(=O)C(C)Sc3ccc(Cl)cc3)cc2)c(C)c1 (stereo not drawn)	L major viab 91.7
OC(CNCCc1ccc(C(F)(F)F)cc1)COc1cccc2ccccc12 (stereo not drawn)	L major viab 97
Brc1cc2c(cc1Cn1c(-c3cncs3)nc3ccccc31)OCO2	RAM network inh 10
COc1ccc(NC(=O)CC(Cc2ccccc2)C(=O)O)cc1 (stereo not drawn)	none
CC(C)N=c1scc(-c2cccs2)n1/N=C/c1ccc(O)c(O)c1O	WT yeast gro inh 82
CCn1c(O)c(N=NC(=O)c2cccs2)c2ccccc21	none
COc1ccc(S(=O)(=O)Nc2ccc3cn[nH]c3c2)cc1C	none
C/C(=N\NC(N)=S)C12CC3CC(CC(C3)C1)C2	L major viab 101
Cc1nn(C)c(Cl)c1CN1CCN(C2CCCC2)C(CCO)C1 (stereo not drawn)	none
CCOC(=O)C(C)Sc1nc(-c2ccccc2)nc2ccccc12 (stereo not drawn)	none
N#Cc1c(-c2ccccc2)nc2n1CCS2	none
O=C(CCCCCCCCC(=O)N/N=C/c1ccco1)N/N=C/c1ccco1	none
CCCN1Cc2cccc(C(=O)NC(CC(=O)OCC)c3ccc(OC(C)C)cc3)c2C1=O (stereo not drawn)	none
O=S1(=O)CC=C(CSC(=S)NC2CCS(=O)(=O)C2)C1 (stereo not drawn)	L major viab 76
O=C(Nc1ccc(Cl)cc1C(=O)N1CCCC1)c1cccc([N+](=O)[O-])c1	none
Cc1ccc(C)c(NC(=S)NCc2ccc3[nH]c4c(c3c2)CCCC4)c1	WT yeast gro inh 79.6
O=C(NCCCn1ccnc1)c1nn2c(C(F)(F)F)cc(-c3ccc(Br)cc3)nc2c1Cl	L major viab 100.2
Cc1ccc(CSC2=NCCN2S(=O)(=O)c2ccccc2)cc1	L major viab 100
COc1ccc(OC)c(NC(=S)NCCCN2CCOCC2)c1	L major viab 62
O=C(O)CCn1cc(/C=N/O)c(-c2cccc([N+](=O)[O-])c2)n1	none
CCOC(=O)CN(Cc1sccc1C)C(=O)Nc1ccc(OCC)cc1	none
COCCN1CN(S(=O)(=O)c2ccc(Cl)cc2)c2nc3ccccc3nc21	L major viab 77.1
CC1=Nc2ccccc2/C1=C/c1sc(=S)n(-c2cccc(C(=O)O)c2)c1O	RAM network inh 10.0
CC(C)(C)c1cc(OC(=O)c2ccccc2F)ccc1O	WT yeast gro inh 72
Cc1ccc(NC(=O)NCc2ccc3c(c2)OCO3)cc1	none
O=c1c2cc([N+](=O)[O-])ccc2nc(CN2CCN(c3ccccn3)CC2)n1-c1ccccc1F	none
CSc1cccc(NS(=O)(=O)c2ccccc2)c1	none
COC(=O)c1cccnc1-n1c(=O)c2cccnc2n(Cc2cccc(C(F)(F)F)c2)c1=O	none
COC(=O)c1cc(=O)n(Cc2ccc(OC)c(OC)c2)c(=Nc2ccc(F)cc2)s1	none
Cc1sc(NC(=O)c2ccco2)c(C(c2ccccc2)N2CCC(C)CC2)c1C (stereo not drawn)	none
COc1ccc2c(-c3cc4ccc(OCc5ccc(F)cc5)cc4oc3=O)cc(=O)oc2c1	L major viab 52
CCn1c2ccccc2c2cc(NC(=O)COc3ccc(OC)cc3)ccc21	none
COc1cc(C(=O)NCCCc2nc3ccccc3n2Cc2cc(C)ccc2C)cc(OC)c1OC	L major viab 69.3
CC(C)N1C(=O)/C(=C\c2nc3ccccc3c(=O)[nH]2)c2ccccc21	L major viab 100
CC(C)COP(=O)(OCC(C)C)C(Nc1ccccc1)c1ccc2c(c1)OCO2 (stereo not drawn)	none
Cc1ccc(NCc2ccc(O)c3ncccc23)cc1	none
O=C1c2ccccc2C(Nc2ccccc2)N1c1ccc(Cl)cn1 (stereo not drawn)	none
Cc1cccc(OCCCC(=O)Nc2ccc(N3CCCCC3)cc2)c1C	WT yeast gro inh 61
Cc1ccc(S(=O)(=O)/N=C(\CN2CCCCC2)N2CCOCC2)cc1	none
Cc1ccc(NC(=S)N(CCN(C)C)C(C)c2cccnc2)cc1 (stereo not drawn)	none
O=C(Nn1c(-c2ccccc2)nc2ccccc2c1=O)C1CCC1	WT yeast gro inh 70.2
Cn1c(=O)c2c(nc(NCc3cccnc3)n2Cc2cccc(C(F)(F)F)c2)n(C)c1=O	L major viab 95
c1ccc(CNc2nc(CN3CCOCC3)nc3scc(-c4ccccc4)c23)cc1	none
CCOc1cc(C(=O)Nc2ccccc2F)cc(Br)c1OCC	none
CCOc1ccccc1Nc1nc(-c2sc(NC(=O)c3cccc(Cl)c3)nc2C)cs1	none
Cc1ccc(S(=O)(=O)c2cn(Cc3ccc(F)cc3)c3cc4c(cc3c2=O)OCO4)cc1	none
Fc1ccccc1N1CCN(CC2CC3C=CC2C3)CC1 (stereo not drawn)	L major viab 89.5
CC(C)(C)c1cc(NC(=O)c2cccc(S(=O)(=O)N3CCOCC3)c2)no1	none
CCN(CC)CCCNc1nc(-c2ccccc2)nc2ccccc12	L major viab 71.6
COc1cc(SC#N)ccc1N=Cc1c(C)[nH]n(-c2ccc(Cl)cc2)c1=O	none
CC1CCCCN1c1nc(-c2ccncc2)nc2ccccc12 (stereo not drawn)	WT yeast gro inh 59.3, L major viab 80.9
COc1ccc(CCNC(=O)CCC(=O)Nc2nnc(C(C)C)s2)cc1OC	L major viab 60.3
Cc1c(NC(=O)c2ccco2)cccc1-c1nc2cccnc2s1	none
COc1ccc(-c2cn3cccnc3n2)cc1NC(=O)c1cccs1	L major viab 97
